Assay results as given in article PMC9279635 (Acta Pharmaceutica Sinica. B, 2021).

Key:
EPH-A2 = EPH-A2 (Homo sapiens, UniProt P29317); test: Kinase selectivity test, EPH-A2; format: biochemical; details: 10 nmol/L
RET = RET (Homo sapiens, UniProt P07949); test: ELISA kinase assay, RET; format: biochemical
[1] = tested on: DDR2 phosphorylation in MRC-5; test: DDR2 phosphorylation in TGF-β stimulated MRC-5; format: cell-based; details: 1 μmol/L, MRC-5, 24 h TGF-β stimulation
How it was run: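 Confluent MRC-5 fibroblasts are stimulated with TGF-β (5 ng/mL) and treated with a range of test compound concentrations for 24 h. Western blots are probed for phospho-DDR2, fibronectin, α-SMA, with GAPDH as loading control.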

c-Src = c-Src (Homo sapiens, UniProt P12931); test: Kinase selectivity test, c-Src; format: biochemical; details: 10 nmol/L
KDR = KDR (Homo sapiens, UniProt P35968); test: ELISA kinase assay, KDR; format: biochemical; details: 10 nmol/L
DDR1 = DDR1 (Homo sapiens, UniProt Q08345); test: ELISA kinase assay, DDR1; format: biochemical
FGFR-1 = FGFR-1 (Homo sapiens, UniProt P11362); test: Kinase selectivity test, FGFR-1; format: biochemical; details: 10 nmol/L
Flt-3 = target: T1, Flt-3 (Homo sapiens, UniProt P36888); test: ELISA kinase assay, Flt-3; format: biochemical; details: read-out: Flt-3 inhibition@100 nmol/L
T1 sequence (P36888 27-993): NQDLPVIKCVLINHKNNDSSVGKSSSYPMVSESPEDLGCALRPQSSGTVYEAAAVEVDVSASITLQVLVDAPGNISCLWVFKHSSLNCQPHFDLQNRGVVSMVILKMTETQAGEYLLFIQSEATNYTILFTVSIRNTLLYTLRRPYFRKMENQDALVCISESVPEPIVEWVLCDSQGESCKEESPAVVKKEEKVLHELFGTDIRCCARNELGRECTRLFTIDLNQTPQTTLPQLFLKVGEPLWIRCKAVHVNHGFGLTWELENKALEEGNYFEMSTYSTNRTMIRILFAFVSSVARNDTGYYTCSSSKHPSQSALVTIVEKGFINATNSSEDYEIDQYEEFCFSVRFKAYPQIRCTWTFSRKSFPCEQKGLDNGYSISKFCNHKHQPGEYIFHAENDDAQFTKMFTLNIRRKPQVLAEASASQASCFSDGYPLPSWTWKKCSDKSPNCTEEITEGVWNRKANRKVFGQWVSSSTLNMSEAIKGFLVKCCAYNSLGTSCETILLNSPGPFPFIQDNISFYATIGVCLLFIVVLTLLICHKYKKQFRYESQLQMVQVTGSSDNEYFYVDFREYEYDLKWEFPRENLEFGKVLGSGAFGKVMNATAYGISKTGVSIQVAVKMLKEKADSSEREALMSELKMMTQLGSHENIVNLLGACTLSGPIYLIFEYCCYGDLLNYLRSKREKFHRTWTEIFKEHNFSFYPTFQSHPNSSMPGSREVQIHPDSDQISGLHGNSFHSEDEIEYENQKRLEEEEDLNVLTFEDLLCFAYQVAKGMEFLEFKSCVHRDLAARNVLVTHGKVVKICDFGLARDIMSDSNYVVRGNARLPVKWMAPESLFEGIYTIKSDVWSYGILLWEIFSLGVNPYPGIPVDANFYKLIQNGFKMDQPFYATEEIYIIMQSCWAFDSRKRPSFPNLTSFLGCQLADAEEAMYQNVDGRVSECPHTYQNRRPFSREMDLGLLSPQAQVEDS

AXL = target: T2, AXL (Homo sapiens, UniProt P30530); test: Kinase selectivity test, AXL; format: biochemical; details: 10 nmol/L
T2 sequence (P30530 26-894): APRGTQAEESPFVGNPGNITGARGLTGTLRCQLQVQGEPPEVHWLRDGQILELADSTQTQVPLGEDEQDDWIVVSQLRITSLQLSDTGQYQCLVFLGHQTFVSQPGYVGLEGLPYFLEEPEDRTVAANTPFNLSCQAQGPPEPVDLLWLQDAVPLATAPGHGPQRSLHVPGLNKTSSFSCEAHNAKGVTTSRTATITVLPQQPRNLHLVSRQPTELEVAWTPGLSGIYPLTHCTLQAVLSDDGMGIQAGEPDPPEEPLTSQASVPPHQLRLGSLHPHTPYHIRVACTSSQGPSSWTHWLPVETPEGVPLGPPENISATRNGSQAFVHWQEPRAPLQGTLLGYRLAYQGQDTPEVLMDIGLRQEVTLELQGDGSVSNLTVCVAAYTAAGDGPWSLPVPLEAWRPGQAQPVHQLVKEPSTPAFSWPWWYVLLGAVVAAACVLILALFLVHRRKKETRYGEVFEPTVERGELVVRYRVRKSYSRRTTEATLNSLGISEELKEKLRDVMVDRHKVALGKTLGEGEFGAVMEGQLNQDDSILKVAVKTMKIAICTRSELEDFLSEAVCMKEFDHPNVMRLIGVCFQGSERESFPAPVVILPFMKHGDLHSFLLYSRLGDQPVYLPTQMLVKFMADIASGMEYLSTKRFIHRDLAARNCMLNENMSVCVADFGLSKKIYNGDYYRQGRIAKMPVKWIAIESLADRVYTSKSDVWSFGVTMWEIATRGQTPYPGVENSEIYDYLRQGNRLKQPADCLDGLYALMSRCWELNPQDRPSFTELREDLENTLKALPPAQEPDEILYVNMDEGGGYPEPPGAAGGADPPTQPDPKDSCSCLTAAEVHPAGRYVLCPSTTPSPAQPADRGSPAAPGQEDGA

ABL = ABL (Homo sapiens, UniProt P00519); test: Kinase selectivity test, ABL; format: biochemical; details: 10 nmol/L
VEGFR-1 = VEGFR-1 (Homo sapiens, UniProt P17948); test: Kinase selectivity test, VEGFR-1; format: biochemical; details: 10 nmol/L
PDGFR = test: Kinase selectivity test, PDGFR; format: biochemical; details: 10 nmol/L
ALK = ALK (Homo sapiens, UniProt Q9UM73); test: Kinase selectivity test, ALK; format: biochemical; details: 1 μmol/L
ErbB4 = ErbB4 (Homo sapiens, UniProt Q15303); test: Kinase selectivity test, ErbB4; format: biochemical; details: 10 nmol/L
Chain of ErbB4 (Q15303 26-1308): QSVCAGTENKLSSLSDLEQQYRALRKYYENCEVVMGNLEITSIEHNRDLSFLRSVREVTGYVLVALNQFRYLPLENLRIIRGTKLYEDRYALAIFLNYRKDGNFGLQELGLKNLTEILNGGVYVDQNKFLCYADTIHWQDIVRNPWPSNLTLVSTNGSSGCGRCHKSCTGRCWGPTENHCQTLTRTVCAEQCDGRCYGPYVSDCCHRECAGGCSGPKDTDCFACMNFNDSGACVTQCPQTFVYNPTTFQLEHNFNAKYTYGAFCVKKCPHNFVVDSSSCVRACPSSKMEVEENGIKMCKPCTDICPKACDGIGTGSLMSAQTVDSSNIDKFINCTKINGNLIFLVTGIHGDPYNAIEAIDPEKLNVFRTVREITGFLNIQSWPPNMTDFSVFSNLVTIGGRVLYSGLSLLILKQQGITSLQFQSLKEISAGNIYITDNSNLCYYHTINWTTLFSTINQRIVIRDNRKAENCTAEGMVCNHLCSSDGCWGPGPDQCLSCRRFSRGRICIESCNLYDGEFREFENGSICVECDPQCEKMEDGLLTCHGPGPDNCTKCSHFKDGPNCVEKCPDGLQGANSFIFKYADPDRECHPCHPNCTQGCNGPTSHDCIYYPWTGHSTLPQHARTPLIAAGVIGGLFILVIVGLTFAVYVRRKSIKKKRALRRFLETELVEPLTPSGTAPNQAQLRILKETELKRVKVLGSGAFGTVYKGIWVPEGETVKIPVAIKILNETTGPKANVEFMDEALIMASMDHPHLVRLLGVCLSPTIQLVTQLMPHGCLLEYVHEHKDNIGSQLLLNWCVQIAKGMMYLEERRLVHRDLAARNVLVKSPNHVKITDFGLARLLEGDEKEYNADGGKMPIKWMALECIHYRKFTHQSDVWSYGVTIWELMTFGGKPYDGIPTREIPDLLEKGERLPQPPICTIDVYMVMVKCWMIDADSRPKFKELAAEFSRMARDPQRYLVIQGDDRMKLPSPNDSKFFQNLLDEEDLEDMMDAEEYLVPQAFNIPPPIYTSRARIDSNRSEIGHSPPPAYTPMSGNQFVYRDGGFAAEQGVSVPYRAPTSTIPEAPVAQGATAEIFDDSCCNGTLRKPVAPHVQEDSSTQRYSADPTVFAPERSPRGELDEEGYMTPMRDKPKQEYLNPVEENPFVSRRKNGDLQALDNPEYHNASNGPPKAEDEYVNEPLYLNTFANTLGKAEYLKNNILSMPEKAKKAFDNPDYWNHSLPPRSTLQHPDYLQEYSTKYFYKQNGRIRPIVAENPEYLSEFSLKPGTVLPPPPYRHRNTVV

Chain of RET (P07949 29-1114): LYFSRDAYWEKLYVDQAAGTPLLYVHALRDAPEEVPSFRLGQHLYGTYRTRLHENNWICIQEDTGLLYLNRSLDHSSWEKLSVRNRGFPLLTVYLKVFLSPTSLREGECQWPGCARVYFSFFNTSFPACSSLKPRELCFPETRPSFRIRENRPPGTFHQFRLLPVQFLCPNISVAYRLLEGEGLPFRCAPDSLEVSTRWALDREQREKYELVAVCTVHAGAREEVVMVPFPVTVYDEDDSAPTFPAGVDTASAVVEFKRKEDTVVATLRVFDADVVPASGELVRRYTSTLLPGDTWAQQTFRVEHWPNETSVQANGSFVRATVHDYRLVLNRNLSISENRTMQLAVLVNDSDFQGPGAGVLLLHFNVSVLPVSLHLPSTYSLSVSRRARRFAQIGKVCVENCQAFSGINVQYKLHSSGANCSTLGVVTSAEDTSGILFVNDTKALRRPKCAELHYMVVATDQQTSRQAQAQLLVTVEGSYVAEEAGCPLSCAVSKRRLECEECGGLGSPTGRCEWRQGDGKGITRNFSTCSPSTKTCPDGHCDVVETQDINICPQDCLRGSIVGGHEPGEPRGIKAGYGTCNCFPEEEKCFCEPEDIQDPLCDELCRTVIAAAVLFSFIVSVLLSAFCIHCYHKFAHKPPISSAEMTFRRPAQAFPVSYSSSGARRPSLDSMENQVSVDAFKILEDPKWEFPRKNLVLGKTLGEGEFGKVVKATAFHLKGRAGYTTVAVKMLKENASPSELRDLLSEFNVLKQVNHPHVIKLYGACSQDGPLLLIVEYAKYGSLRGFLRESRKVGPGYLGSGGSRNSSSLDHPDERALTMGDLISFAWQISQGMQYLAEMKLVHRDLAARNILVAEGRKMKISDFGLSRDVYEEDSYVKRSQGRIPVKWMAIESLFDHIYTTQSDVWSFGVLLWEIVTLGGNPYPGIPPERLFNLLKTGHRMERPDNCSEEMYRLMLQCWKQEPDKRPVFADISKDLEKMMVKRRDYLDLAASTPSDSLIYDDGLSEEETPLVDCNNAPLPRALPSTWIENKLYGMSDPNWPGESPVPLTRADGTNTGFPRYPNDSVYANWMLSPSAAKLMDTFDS
Chain of c-Src (P12931 whole entry): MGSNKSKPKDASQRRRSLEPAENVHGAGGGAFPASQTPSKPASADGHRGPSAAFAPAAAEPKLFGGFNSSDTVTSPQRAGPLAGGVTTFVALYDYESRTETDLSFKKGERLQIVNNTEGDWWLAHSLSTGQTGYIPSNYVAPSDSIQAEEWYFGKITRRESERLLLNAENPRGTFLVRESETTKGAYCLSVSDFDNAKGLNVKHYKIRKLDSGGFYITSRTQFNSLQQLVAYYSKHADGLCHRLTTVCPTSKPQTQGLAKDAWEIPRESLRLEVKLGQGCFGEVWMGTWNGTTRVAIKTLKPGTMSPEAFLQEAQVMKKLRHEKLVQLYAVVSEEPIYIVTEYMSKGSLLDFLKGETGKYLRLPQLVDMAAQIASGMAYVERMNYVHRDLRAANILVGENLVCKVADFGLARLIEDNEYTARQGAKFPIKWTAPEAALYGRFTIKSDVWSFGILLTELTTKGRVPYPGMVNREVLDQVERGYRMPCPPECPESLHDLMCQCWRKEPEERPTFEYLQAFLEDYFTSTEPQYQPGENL
Chain of DDR1 (Q08345 19-913): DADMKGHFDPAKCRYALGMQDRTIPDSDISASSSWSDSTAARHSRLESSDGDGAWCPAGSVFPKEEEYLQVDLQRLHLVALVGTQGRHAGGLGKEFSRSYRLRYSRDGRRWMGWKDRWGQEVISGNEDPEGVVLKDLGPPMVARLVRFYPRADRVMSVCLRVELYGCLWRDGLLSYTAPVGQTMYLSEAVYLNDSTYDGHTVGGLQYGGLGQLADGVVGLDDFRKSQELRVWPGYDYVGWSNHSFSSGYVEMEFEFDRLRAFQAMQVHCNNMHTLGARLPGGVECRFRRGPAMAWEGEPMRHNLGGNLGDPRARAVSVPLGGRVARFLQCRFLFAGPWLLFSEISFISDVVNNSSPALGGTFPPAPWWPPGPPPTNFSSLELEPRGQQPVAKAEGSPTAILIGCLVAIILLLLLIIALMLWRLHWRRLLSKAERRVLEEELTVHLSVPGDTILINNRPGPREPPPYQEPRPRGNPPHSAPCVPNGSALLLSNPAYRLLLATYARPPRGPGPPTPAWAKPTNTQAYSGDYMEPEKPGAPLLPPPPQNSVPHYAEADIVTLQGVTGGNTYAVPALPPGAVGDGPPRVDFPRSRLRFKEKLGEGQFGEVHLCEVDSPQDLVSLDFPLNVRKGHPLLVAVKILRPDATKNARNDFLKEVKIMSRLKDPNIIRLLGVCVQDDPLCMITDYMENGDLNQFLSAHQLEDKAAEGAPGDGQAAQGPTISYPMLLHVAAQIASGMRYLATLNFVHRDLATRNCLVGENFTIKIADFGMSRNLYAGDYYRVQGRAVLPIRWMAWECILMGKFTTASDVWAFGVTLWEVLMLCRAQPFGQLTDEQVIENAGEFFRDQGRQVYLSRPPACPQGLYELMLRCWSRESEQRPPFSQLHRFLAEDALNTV
Chain of FGFR-1 (P11362 22-822): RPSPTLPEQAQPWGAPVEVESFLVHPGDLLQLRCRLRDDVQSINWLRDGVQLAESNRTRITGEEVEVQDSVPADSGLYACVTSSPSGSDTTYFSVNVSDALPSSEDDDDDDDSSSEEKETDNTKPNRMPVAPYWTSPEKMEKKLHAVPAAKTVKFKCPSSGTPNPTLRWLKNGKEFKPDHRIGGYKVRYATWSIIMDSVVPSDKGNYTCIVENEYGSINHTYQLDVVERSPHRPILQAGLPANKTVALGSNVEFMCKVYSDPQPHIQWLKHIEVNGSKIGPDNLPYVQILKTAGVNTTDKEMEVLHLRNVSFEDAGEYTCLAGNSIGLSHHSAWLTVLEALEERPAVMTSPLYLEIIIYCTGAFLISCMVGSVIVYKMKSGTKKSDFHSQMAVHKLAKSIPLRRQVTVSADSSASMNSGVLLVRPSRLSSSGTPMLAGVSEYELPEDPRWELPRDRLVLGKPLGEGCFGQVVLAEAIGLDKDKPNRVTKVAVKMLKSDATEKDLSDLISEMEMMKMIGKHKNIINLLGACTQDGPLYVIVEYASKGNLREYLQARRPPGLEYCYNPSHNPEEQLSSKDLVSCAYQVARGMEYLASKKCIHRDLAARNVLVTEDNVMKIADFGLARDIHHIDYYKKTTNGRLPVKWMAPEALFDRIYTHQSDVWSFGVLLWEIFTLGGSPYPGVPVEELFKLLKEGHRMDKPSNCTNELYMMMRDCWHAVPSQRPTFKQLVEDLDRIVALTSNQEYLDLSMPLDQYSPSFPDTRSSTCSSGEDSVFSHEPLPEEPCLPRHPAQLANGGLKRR

- EPH-A2 inhibition ratio (EPH-A2): over 50%
- inhibition at 0.01 µM (RET; read-out: RET inhibition @10 nmol/L): > 50%
- inhibition at 0.1 µM (RET; read-out: RET inhibition @100 nmol/L): 97.2%
- c-Src inhibition ratio (c-Src): over 50%
- KDR inhibition ratio (KDR): over 50%
- IC50 (DDR1): 8.13 nM
- FGFR-1 inhibition ratio (FGFR-1): over 50%
- inhibition at 0.1 µM (Flt-3): 80.3%
- AXL inhibition ratio (AXL): over 50%
- ABL inhibition ratio (ABL): over 50%
- VEGFR-1 inhibition ratio (VEGFR-1): over 50%
- PDGFR inhibition ratio (PDGFR): over 50%
- inhibition ratio on ALK (ALK): 18.5%
- ErbB4 inhibition ratio (ErbB4): over 50%
SMILES: Cc1ccc(C(=O)Nc2cccc(C(F)(F)F)c2)cc1-c1ccc2nc(Nc3cnn(C)c3)ncc2c1 [Compound 22, 4-Methyl-3-(2-((1-methyl-1H-pyrazol-4-yl)amino)quinazolin-6-yl)-N-(3-(trifluoromethyl)phenyl)benzamide]
- inhibition of DDR2 phosphorylation [1]: high inhibitory activity
